In this assay the test system is Plasmodium falciparum. Description: In vitro minimum inhibitory concentration against Plasmodium falciparum NF54 over 40 hours. It counts as functional. The essentials: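 Micro assay in 96-well format: compounds at 0.25–50 µg/mL, duplicate wells, incubated with parasitized cells at 37 °C in candle jar, 36–40 h. Giemsa-stained smears scored microscopically for ring-to-schizont maturation. MIC is the concentration fully blocking schizont maturation. Pyrimethamine reference.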

In brackets after ≈: the same amount, converted by molar mass.

As usually defined, the MIC is the least concentration at which growth counts as inhibited. Read a high MIC as a need for much substance. For the compound `Clc1ccc(-c2cc(-c3c[nH]c4ccccc34)nc(N3CCCC3)n2)cc1`, the MIC came out at 10 µg/mL (≈ 26.7 µM).

The compound `COc1ccc(-c2cc(-c3c[nH]c4ccccc34)nc(N3CCN(C)CC3)n2)cc1OC` returned an MIC of 1 µg/mL (≈ 2.33 µM).

Compound `CN1CCN(c2nc(-c3ccc(Cl)cc3)cc(-c3c[nH]c4ccccc34)n2)CC1` displayed an MIC of 1 µg/mL (≈ 2.48 µM).

`Clc1ccc(-c2cc(-c3c[nH]c4ccccc34)nc(N3CCCCC3)n2)cc1`: the MIC worked out at 10 µg/mL (≈ 25.7 µM).

For `Clc1ccc(-c2cc(-c3c[nH]c4ccccc34)nc(N3CCOCC3)n2)cc1`, inhibition of growth (MIC) required 50 µg/mL (≈ 128 µM).

Turning to `Cc1ccc(-c2cc(-c3c[nH]c4ccccc34)nc(N3CCCCC3)n2)cc1`, the lowest concentration to inhibit growth (MIC) was 10 µg/mL (≈ 27.1 µM).

`COc1ccc(-c2cc(-c3c[nH]c4ccccc34)nc(N3CCCCC3)n2)cc1` returned an MIC of 10 µg/mL (≈ 26 µM).

On to `CN1CCN(c2nc(-c3ccccc3)cc(-c3c[nH]c4ccccc34)n2)CC1`, for which the minimal inhibitory concentration (MIC) worked out at 1 µg/mL (≈ 2.71 µM).

Turning to `COc1ccc(-c2cc(-c3c[nH]c4ccccc34)nc(N3CCN(C)CC3)n2)cc1`, the lowest concentration to inhibit growth (MIC) was 1 µg/mL (≈ 2.5 µM).

With `COc1ccc(OC)c(-c2cc(-c3c[nH]c4ccccc34)nc(N3CCOCC3)n2)c1`, the MIC stood at 50 µg/mL (≈ 120 µM).

The compound `Cc1ccc(-c2cc(-c3c[nH]c4ccccc34)nc(N3CCN(C)CC3)n2)cc1` had an MIC of 1 µg/mL (≈ 2.61 µM).

In turn, `COc1ccc(-c2cc(-c3c[nH]c4ccccc34)nc(N3CCOCC3)n2)cc1` gave an MIC of 50 µg/mL (≈ 129 µM).

Consider `Cc1ccc(-c2cc(-c3c[nH]c4ccccc34)nc(N3CCOCC3)n2)cc1`, for which it took 50 µg/mL (≈ 135 µM) to inhibit growth (MIC).

Compound `c1ccc(-c2cc(-c3c[nH]c4ccccc34)nc(N3CCOCC3)n2)cc1` gave an MIC of 50 µg/mL (≈ 140 µM).

In the case of `COc1ccc(-c2cc(-c3c[nH]c4ccccc34)nc(N3CCCC3)n2)cc1`, the MIC was 10 µg/mL (≈ 27 µM).

The compound `c1ccc(-c2cc(-c3c[nH]c4ccccc34)nc(N3CCCCC3)n2)cc1` gave an MIC of 10 µg/mL (≈ 28.2 µM).

With `COc1ccc(OC)c(-c2cc(-c3c[nH]c4ccccc34)nc(N3CCCCC3)n2)c1`, the MIC is 10 µg/mL (≈ 24.1 µM).

In the case of `COc1ccc(-c2cc(-c3c[nH]c4ccccc34)nc(N3CCCC3)n2)cc1OC`, the MIC was 10 µg/mL (≈ 25 µM).

The compound `Cc1ccc(-c2cc(-c3c[nH]c4ccccc34)nc(N3CCCC3)n2)cc1` came in with an MIC of 10 µg/mL (≈ 28.2 µM).

For the compound `COc1ccc(-c2cc(-c3c[nH]c4ccccc34)nc(N3CCOCC3)n2)cc1OC`, 50 µg/mL (≈ 120 µM) was the least that counted as inhibitory (MIC).

The compound `COc1ccc(OC)c(-c2cc(-c3c[nH]c4ccccc34)nc(N3CCCC3)n2)c1` gave an MIC of 10 µg/mL (≈ 25 µM).

`c1ccc(-c2cc(-c3c[nH]c4ccccc34)nc(N3CCCC3)n2)cc1` came in with an MIC of 10 µg/mL (≈ 29.4 µM).

With `COc1ccc(-c2cc(-c3c[nH]c4ccccc34)nc(N3CCCCC3)n2)cc1OC`, inhibition of growth (MIC) required 10 µg/mL (≈ 24.1 µM).

`COc1ccc(OC)c(-c2cc(-c3c[nH]c4ccccc34)nc(N3CCN(C)CC3)n2)c1` displayed an MIC of 1 µg/mL (≈ 2.33 µM).

As for `CCc1nc(N)nc(N)c1-c1ccc(Cl)cc1` [PYRIMETHAMINE], it took 10 µg/mL (≈ 40.2 µM) to inhibit growth (MIC).

These data come from ChEMBL document CHEMBL1139634, “Synthesis of substituted indole derivatives as a new class of antimalarial agents” (2005).
